Measurements from ChEMBL document CHEMBL2331332 (J Med Chem, 2013).
Activity calls are given as the source filed them. The calls are words filed in the database; no cut-off is given here.

Tests used:
Prostaglandin E synthase [1] = biological target: T1, Prostaglandin E synthase (Homo sapiens, UniProt O14684); test: Inhibition of full-length microsomal PGES-1 (unknown origin) expressed in Escherichia coli Rosetta(DE3) using PGH2 as substrate assessed as inhibition of PGH2 conversion to PGE2 incubated 15 mins prior to substrate addition measured after 1 min by EIA
T1 sequence (O14684 whole entry): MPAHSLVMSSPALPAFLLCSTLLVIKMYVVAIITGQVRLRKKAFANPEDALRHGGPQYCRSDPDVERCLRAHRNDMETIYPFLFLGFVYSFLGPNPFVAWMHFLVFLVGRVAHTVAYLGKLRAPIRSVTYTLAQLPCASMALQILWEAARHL
Summary of the method: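 Reactions used 2.5 mM cofactor and 17 μM PGH2 for 1 min at 4 °C, then were stopped, and PGE2 was quantified by EIA. IC50 came from dose-response curves. Mean ± SEM, n = 3.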

Prostaglandin E synthase [2] = biological target: T1, Prostaglandin E synthase; test: Inhibition of PGES-1 in human whole blood assessed as LPS-induced PGE2 formation incubated for 15 mins prior to LPS addition measured after 24 hrs by EIA
Summary of the method: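 Fresh heparinized blood came from healthy volunteers free of NSAIDs for at least 14 days. It was preincubated 15 min at 37 °C with compound or DMSO vehicle. LPS (final 100 μg/mL) was then added for 24 h at 37 °C. Plasma was obtained by centrifugation at 4 °C, and PGE2 was read by EIA.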

[3] = biological target: T2, Polyunsaturated fatty acid 5-lipoxygenase (Homo sapiens) (UniProt P09917); test: Inhibition of 5-LOX (unknown origin) at 10 uM by human whole blood LTB4 assay
T2 sequence (whole entry): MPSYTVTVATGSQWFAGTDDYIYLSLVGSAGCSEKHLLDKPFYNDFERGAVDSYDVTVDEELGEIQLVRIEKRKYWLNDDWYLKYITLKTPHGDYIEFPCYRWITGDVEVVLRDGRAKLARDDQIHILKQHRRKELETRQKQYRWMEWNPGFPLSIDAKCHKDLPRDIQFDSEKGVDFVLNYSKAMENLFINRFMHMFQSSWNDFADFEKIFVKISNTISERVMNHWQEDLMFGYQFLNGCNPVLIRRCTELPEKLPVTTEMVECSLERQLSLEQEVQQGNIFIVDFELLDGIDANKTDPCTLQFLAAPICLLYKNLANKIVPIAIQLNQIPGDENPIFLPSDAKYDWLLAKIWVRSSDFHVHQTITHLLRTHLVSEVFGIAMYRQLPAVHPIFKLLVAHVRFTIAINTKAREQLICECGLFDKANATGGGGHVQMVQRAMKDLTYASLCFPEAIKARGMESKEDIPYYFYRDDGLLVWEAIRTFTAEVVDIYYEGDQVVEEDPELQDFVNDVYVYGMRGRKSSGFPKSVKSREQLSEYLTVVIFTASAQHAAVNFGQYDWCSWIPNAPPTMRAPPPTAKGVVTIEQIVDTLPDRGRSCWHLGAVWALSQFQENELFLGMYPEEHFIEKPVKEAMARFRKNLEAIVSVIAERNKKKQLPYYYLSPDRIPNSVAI

[4] = biological target: T2, Polyunsaturated fatty acid 5-lipoxygenase (Homo sapiens); test: Inhibition of 5-LOX-mediated LTB4 formation in human whole blood at 10 uM incubated for 20 mins prior to substrate addition measured after 0.5 hrs by EIA in presence of calcium ionophore A23187
Summary of the method: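 Human whole blood was stimulated with calcium ionophore A23187 (final 20 μg/mL) for 0.5 h at 37 °C to induce LTB4 formation. Compounds were tested at 10 μM.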

[5] = biological target: T3, Prostaglandin E synthase (Homo sapiens) (UniProt O14684); test: Competitive inhibition of full-length microsomal PGES-1 (unknown origin) expressed in Escherichia coli Rosetta(DE3) using PGH2 as substrate incubated for 5 mins prior to substrate addition relative to control in presence of increased substrate concentration
T3 sequence (whole entry): T1 sequence (O14684 whole entry)

[6] = biological target: T3, Prostaglandin E synthase (Homo sapiens); test: Competitive inhibition of full-length microsomal PGES-1 (unknown origin) expressed in Escherichia coli Rosetta(DE3) using PGH2 as substrate preincubated for 15 mins relative to control in presence of 2.5 mM of cofactor GSH
[7] = biological target: T3, Prostaglandin E synthase (Homo sapiens); test: Competitive inhibition of full-length microsomal PGES-1 (unknown origin) expressed in Escherichia coli Rosetta(DE3) using PGH2 as substrate incubated for 5 mins prior to substrate addition relative to control
[8] = biological target: T3, Prostaglandin E synthase (Homo sapiens); test: Competitive inhibition of full-length microsomal PGES-1 (unknown origin) expressed in Escherichia coli Rosetta(DE3) using PGH2 as substrate preincubated for 15 mins relative to control in presence of 25 mM of cofactor GSH
[9] = system: Prostaglandin G/H synthase 2 (COX-2); test: Inhibition of COX-2 (unknown origin)-mediated TMPD oxidation using PGG2 as substrate at 100 uM incubated 15 mins prior to substrate addition measured after 36 secs by spectrophotometric analysis; conditions: Homo sapiens
[10] = biological target: T3, Prostaglandin E synthase (Homo sapiens); test: Competitive inhibition of full-length microsomal PGES-1 (unknown origin) expressed in Escherichia coli Rosetta(DE3) using PGH2 as substrate preincubated for 15 mins relative to control in presence of higher glutathione disulfide concentration
Summary of the method: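 This GSSG control repeated the cofactor competition setup, with added GSH replaced by GSSG at the same final mass-volume percentage. 2.5 mM GSH was always present, and PGH2 was 17 μM. Preincubation was 15 min at 4 °C. Zero inhibition was set from the GSH activity curve, and PGE2 was read by EIA. Mean ± SEM, n = 3.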

[11] = system: Prostaglandin G/H synthase 1 (COX-1); test: Inhibition of COX-1 (unknown origin)-mediated TMPD oxidation using PGG2 as substrate at 100 uM incubated 15 mins prior to substrate addition measured after 36 secs by spectrophotometric analysis; conditions: Homo sapiens
[12] = biological target: T3, Prostaglandin E synthase (Homo sapiens); test: Inhibition of full-length microsomal PGES-1 (unknown origin) expressed in Escherichia coli Rosetta(DE3) using PGH2 as substrate assessed as PGH2 conversion to PGE2 at 10 uM incubated 15 mins prior to substrate addition measured after 1 min by EIA
[13] = biological target: T3, Prostaglandin E synthase (Homo sapiens); test: Inhibition of microsomal PGES-1 (unknown origin) expressed in Escherichia coli using PGH2 as substrate assessed as inhibition of PGE2 formation at 10 uM by reversed phase HPLC analysis

IC50 (Prostaglandin E synthase [1]) [µM]	IC50 (Prostaglandin E synthase [2]) [µM]	inhibition [3] [%]	inhibition [4] [%]	inhibition [9] [%]	inhibition [11] [%]	SMILES	also measured
0.002	1.4	< 1	< 1	–	–	CC(c1ccccc1)N1C(=O)c2ccc(C(=O)Nc3cc(Cl)ccc3C(=O)O)cc2C1=O (stereo not given)	–
0.0046	6.2	30	< 1	–	–	Cc1cc(C)c2oc(-c3ccc(C)c(NC(=O)c4cccc([N+](=O)[O-])c4)c3)nc2c1	–
0.038	120	–	–	–	–	COc1ccc(CN2C(=O)/C(=C/c3ccc(OCc4ccc([N+](=O)[O-])cc4)c(Br)c3)S/C2=N\c2ccccc2)cc1	–
0.0018	3.8	< 1	< 1	14.7	< 1	O=C(O)CN1C(=O)/C(=C2/C(=O)N(CC(=O)O)c3ccccc32)SC1=S	inhibition [5]: 0%; inhibition [6]: 80%; inhibition [7]: > 60%; inhibition [8]: < 15%; inhibition [10]: Active
–	–	–	–	–	–	CCOc1cc(/C=C2/C(=O)N(c3ccc(Cl)cc3)N=C2C)ccc1OCC(=O)O	inhibition [12]: 10%
0.057	66	–	–	–	–	C/C(=N\NC(=O)c1ccc([N+](=O)[O-])c(C)c1)c1cccc(NC(=O)COc2ccc(Cl)cc2Cl)c1	–
5	> 200	–	–	–	–	Cc1ccc2[nH]c3c(c2c1)CCC/C3=N\N=C1/CCCc2c1[nH]c1ccc(C)cc21	–
0.002	6.5	< 1	< 1	12.9	< 1	CCOC(=O)C1=C(C)N=c2s/c(=C\c3ccc(-c4ccc(Cl)c(C(=O)O)c4)o3)c(=O)n2C1c1ccccc1Cl (stereo not given)	inhibition [5]: 0%; inhibition [6]: 80%; inhibition [7]: > 60%; inhibition [8]: < 15%; inhibition [10]: Active
0.0097	8.5	39	< 1	-2.2	< 1	COc1cc(NC(=O)c2nn3c(C(F)(F)F)cc(-c4ccc(Br)cc4)nc3c2Cl)cc([N+](=O)[O-])c1	–
0.1	200	–	–	–	–	O=C(N/N=C/c1ccc([N+](=O)[O-])cc1)c1cc(OCc2ccccc2)c(OCc2ccccc2)c(OCc2ccccc2)c1	–
0.004	0.3	20	< 1	< 1	2.1	COc1ccc(-c2nnc(SCC(=O)c3ccc4c(c3)Cc3ccccc3-4)nc2-c2ccc(OC)cc2)cc1	inhibition [5]: 0%; inhibition [6]: 80%; inhibition [7]: > 60%; inhibition [8]: < 15%; inhibition [10]: Active
0.0065	8.5	10	< 1	1.8	< 1	Clc1ccc(/C=C/c2cc(-c3ccc(-c4ccccc4)cc3)nc3ccc4ccccc4c23)cc1	–
1.7	200	–	–	–	–	O=C(COC(=O)c1ccc2c(c1)C(=O)N(c1ccc(Oc3ccccc3)cc1)C2=O)c1ccc(Br)cc1	–
1.2	160	–	–	–	–	Cc1ccc(C(=O)O)cc1-c1ccc(/C=C2\SC(=O)N(CC(=O)Nc3ccccc3)C2=O)o1	–
0.17	18.5	–	–	–	–	CC1=NN(c2ccc(Cl)c(Cl)c2)C(=O)/C1=C/c1cc(Br)ccc1OCC(=O)O	–
1.6	> 200	–	–	–	–	C=CCSc1nnc2c(n1)OC(c1ccc(-c3cccc([N+](=O)[O-])c3)o1)Nc1ccccc1-2 (stereo not given)	–
1.8	130	–	–	–	–	Cc1nc2sc3c(c2c(=O)n1/N=C/c1cc([N+](=O)[O-])cc([N+](=O)[O-])c1O)CCCC3	–
0.01	17	10	< 1	2.5	1	CC1=NN(c2ccc([N+](=O)[O-])cc2)C(=O)/C1=N\Nc1ccccc1C(=O)O	–
1.7	> 200	–	–	–	–	Cn1c(=O)c(/C(=N/Nc2ccc([N+](=O)[O-])cc2[N+](=O)[O-])c2nnn[nH]2)c(O)c2ccccc21	–
–	–	–	–	–	–	Cc1ccc2oc(-c3cccc(NC(=O)c4ccccc4[N+](=O)[O-])c3)nc2c1	inhibition [13]: 50%
0.1	> 200	–	–	–	–	CCn1c2ccccc2c2cc(-c3cc(C(=O)O)c4c(ccc5ccccc54)n3)ccc21	–
0.0093	0.7	8	< 1	< 1	< 1	Cc1ccc([N+](=O)[O-])cc1NC(=O)CSc1nnc(CNc2c(C)cccc2C)n1C	–
0.0011	4.4	< 1	< 1	1	4.1	COc1cc(-c2cc(C(=O)O)c3c(ccc4ccccc43)n2)ccc1OCCCC#N	–
